Source: PubChem (Johns Hopkins Ion Channel Center)
KCNK9 block = blocks the human KCNK9 two-pore domain potassium channel; Q9NPC2; HEK293 KCNK9, FluxOR thallium flux fluorescence; active compounds read low; B-score at 10 µM; actives 1.2% (n = 310,000);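 active = ratio B-score over 3 SD below the library mean, with starting fluorescence within 5 SD of its mean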;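 also: negative B-score means less thallium flux so channel inhibition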
KCNQ1 pot = potentiators or activators of human KCNQ1 potassium channel. B-score at 10 µM. actives 0.35% (n = 310,000). CHO-K1 KCNQ1, thallium flux FluxOR fluorescence; active compounds read high. AID 2648. P51787;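 active = fluorescence ratio B-score, a plate-corrected score, at least three library SD, with initial intensity B-score within 5 SD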
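Material: CHO-K1 cells stably expressing KCNQ1. Medium: assay buffer for compound exposure, DMSO matched across wells. Reagent: K+/Tl+ depolarizing stimulus. Compound dosing: single-concentration screen. Times: 37 °C overnight plating, 90-min dark dye load, 20-min compound pretreatment. Technique: FluxOR Tl+ flux fluorescence.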
KCNQ1 block = inhibitors of human KCNQ1 potassium channel; actives 1.3% (n = 310,000); B-score at 10 µM; P51787; CHO-K1 KCNQ1, FluxOR thallium flux fluorescence; active compounds read high;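 active = compounds whose thallium flux B-score, printed positive for inhibition, exceeds three library SD while starting fluorescence stays within three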;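 also: channel opened by potassium depolarization with thallium stimulus after 20 min compound exposure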
Kir21 block = blocks the mouse Kir2.1 inward-rectifier potassium channel. P35561. HEK293-Kir2.1, FluxOR thallium flux fluorescence; active compounds read low. B-score at 10 µM. actives 0.85% (n = 310,000). AID 1672;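 active = fluorescence ratio B-score at or below minus 3 SD of library scores, with starting-brightness B-score within 2 SD, cut at about -4.2 in these data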;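 also: channel flux triggered by added potassium and thallium sulfate stimulus; B-score of peak minus minimum fluorescence over baseline after thallium stimulus; more negative B-score means stronger Kir2.1 block with less thallium influx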
Target sequence (P35561 whole entry, looked up): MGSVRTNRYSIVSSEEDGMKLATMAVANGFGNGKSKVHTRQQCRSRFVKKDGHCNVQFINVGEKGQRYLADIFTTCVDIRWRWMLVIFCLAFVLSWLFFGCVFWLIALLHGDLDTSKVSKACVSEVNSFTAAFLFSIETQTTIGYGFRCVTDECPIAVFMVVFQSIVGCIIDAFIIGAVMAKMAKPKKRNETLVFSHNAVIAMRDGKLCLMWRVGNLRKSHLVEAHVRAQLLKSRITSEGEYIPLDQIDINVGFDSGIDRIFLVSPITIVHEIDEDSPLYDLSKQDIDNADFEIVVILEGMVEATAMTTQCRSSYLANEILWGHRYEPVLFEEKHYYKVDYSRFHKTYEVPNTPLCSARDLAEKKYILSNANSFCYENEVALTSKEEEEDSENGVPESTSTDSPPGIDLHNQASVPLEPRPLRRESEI
hERG rescue = shields human hERG channel from block by proarrhythmic agents; Q12809; CHO-hERG, FluxOR thallium flux, dofetilide IC70 present; activation (rescue from dofetilide block), less the hit threshold, % at 10 µM; actives 0.51% (n = 310,000); AID 1511;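 active = activation above the mean of controls blocked by dofetilide plus 5 SD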;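 also: thallium influx through hERG after potassium depolarization seen as dye fluorescence rise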
KCNK3 block = human KCNK3 channel inhibition, primary screen | AID 602410 | CHO-KCNK3 thallium flux, FluxOR fluorescence; active compounds read low | O14649 | B-score at 10 µM | actives 0.84% (n = 340,000);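 active = B-score under library mean minus 4 SD, starting fluorescence ratio at most library mean plus 5 SD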;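 also: more negative B-score means stronger inhibition of thallium flux through KCNK3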
KCNK3 confirm = human KCNK3 channel inhibition, confirmation assay | CHO-KCNK3 thallium flux, FluxOR fluorescence; 0% buffer, 100% carvedilol maximal block | ratio percent of control, % at 10 µM | shares compounds with KCNK3 block | actives 99% (n = 2,400);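 active = ratio percent of control, averaged over triplicates, above buffer control mean plus 5 SD, cut at about 64% in these data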;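 also: ratio is the fluorescence rise from min to max over baseline after thallium stimulus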
KCNK3 noninduced = activity in cells without induced KCNK3 expression; shares compounds with KCNK3 block; non-induced KCNK3 parental cells, FluxOR thallium flux; active compounds read low; thallium flux ratio (lower = more inhibition) at 10 µM; actives 40% (n = 2,400);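 active = thallium flux ratio, averaged over three wells, more than 5 SD below the buffer control mean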;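 also: host cells are CHO cells without KCNK3 induction; ratio is peak minus trough fluorescence over baseline then normalized to buffer controls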
Active calls of the source: *; i = inactive; / = no result shown. Only some compounds are listed: those with a hit (about 3.7% of all), similar ones and a draw of the others.

SMILES	KCNK9 block	KCNQ1 pot	KCNQ1 block	Kir21 block	hERG rescue	KCNK3 block	KCNK3 confirm	KCNK3 noninduced
CC(=O)c1c(C)[nH]c(C(=O)Nc2ccc(Cl)c(S(=O)(=O)N(C)C)c2)c1C	i	i	i	-0.77	-35	-11*	103*	i
O=c1c2ccccc2c(=O)n(-c2ccccc2)n1-c1ccccc1	/	/	/	/	/	i	/	/
CCOc1ccccc1NC(=O)N1CCc2ccccc2C1	i	i	i	0.91	-15	-9*	84*	i
CCCOc1ccc(OCCOCCNCc2ccccc2)cc1	i	i	i	-2.9	-4	i	/	/
O=C(NCC1CC1)c1ccc(Nc2nc3ccc(Br)cc3[nH]2)cc1	i	i	i	3	-13	i	/	/
CCOC(=O)c1ccccc1NC(=O)c1c(O)c2ccccc2n(CC)c1=O	i	i	i	0.11	-4	-9.5*	112*	i
CC(CC(=O)Nc1cccc(Cl)c1)c1ccccc1 (stereo not drawn)	i	i	i	0.23	-15	i	/	/
Clc1ccc(Cl)c2sc(N3CCCC3)nc12	i	i	i	-1.1	-9	i	/	/
CC(C)(C)c1ccc(/C=C/C(=O)N2CCCCC2)cc1	i	i	i	-0.2	2	-8.9*	108*	i
Cn1nnnc1Sc1ncnc2scc(-c3cc4ccccc4o3)c12	/	/	/	/	/	-13*	118*	i
CCC1CCCCN1C(=O)Nc1cc(Cl)ccc1OC (stereo not drawn)	i	i	i	-0.4	-12	i	/	/
C[C@H](NC(=O)c1nc[nH]c1C(=O)NCCCCCNC(=O)OC(C)(C)C)C(=O)OCc1ccccc1	i	i	i	1.9	-26	i	/	/
COc1ccccc1/C=C/C1C(C(=O)OCC(C)C)=C(C)N=C2SCCC(=O)N21 (stereo not drawn)	i	i	i	0.39	-3	-9.3*	92*	0.16*
CN1CCC(N(C)C(=O)c2cc(-c3ccccc3Cl)nc3ccccc23)CC1	/	/	/	/	/	i	/	/
COc1ccccc1C(=O)Nc1cccc(NC(=O)c2ccccc2OC)n1	i	i	i	0.37	-8	-11*	113*	i
COc1ccc(Cl)cc1NC(=O)CN(C)C(=O)c1sc2ccccc2c1Cl	/	/	/	/	/	-12*	112*	i
Fc1ccc(CNC(=S)NCc2cccc(Cl)c2)cc1	i	i	i	-4.4*	-20	-9.4*	113*	i
Cc1ccc(C(=O)O)cc1N=Cc1cc(Br)cc(Br)c1O	i	i	i	-2	-22	i	/	/
CCOc1ccccc1N1CCN(C(=S)NCc2ccc(Cl)cc2)CC1	i	i	i	-0.05	-12	-9*	119*	i
COc1cccc(NC(=O)CN2C(=O)COc3ccc(S(=O)(=O)N4CCOCC4)cc32)c1	i	i	i	0	-5	i	/	/
CCn1cc(CNC(=O)c2cc(COc3ccc(F)cc3Cl)on2)cn1	i	i	i	0.26	-4	i	/	/
COC(=O)c1sc(NC(=O)CSc2nc3cccnc3n2C)nc1C	i	i	i	0.82	-7	i	/	/
Cc1ccsc1C(=O)N1CCCC(CCC(=O)N2CCN(c3ccccn3)CC2)C1 (stereo not drawn)	i	i	i	-0.91	-1	i	/	/
Cc1cccc(NC(=O)COc2ccc(-c3nn(C)c(=O)c4ccccc34)cc2)c1	i	i	6*	0.28	-7	-12*	100*	i
Cc1ccc(C)c(N2CCN(S(=O)(=O)c3cc4c(cc3Cl)NC(=O)CO4)CC2)c1	i	i	i	1.4	-7	i	/	/
SMILES	KCNK9 block	KCNQ1 pot	KCNQ1 block	Kir21 block	hERG rescue	KCNK3 block	KCNK3 confirm	KCNK3 noninduced
CCOC(=O)C1(Cc2cccc(OC)c2)CCN(Cc2cccn2-c2nccs2)CC1	i	i	i	-2.5	-14	i	/	/
COc1cc(CNc2ccc(O)cc2)cc(Br)c1OCc1ccccc1	i	i	i	-0.52	-22	i	/	/
Cc1cccc(NS(=O)(=O)c2cc(C(=O)NCCC3=CCCCC3)ccc2Cl)c1	i	i	i	0.04	-6	-12*	118*	0.15*
O=[N+]([O-])c1ccc(C2CCCC/C2=N/OCc2ccccc2F)c([N+](=O)[O-])c1 (stereo not drawn)	i	i	12*	-2.9	-19	-8.7*	121*	i
Cc1cccn2c(=O)c(/C=C(\C#N)C(N)=O)c(N3CCN(c4cccc(Cl)c4)CC3)nc12	-7.2*	i	i	1.4	-5	-10*	102*	i
Clc1ccccc1/C=C/C=N/Nc1nc(N2CCOCC2)nc(N2CCOCC2)n1	i	i	i	-0.47	-19	-10*	94*	i
COc1ccc(NS(=O)(=O)c2cc(NC(=O)C3CC3)ccc2N2CCCCC2)cc1	i	i	i	-1.1	-5	i	/	/
N#Cc1cc2cc3ccccc3nc2n2c(=O)c3ccccc3nc12	i	i	i	-2.5	-9	-9.6*	122*	0.12*
COc1cc(/C=C(\C#N)c2nc3ccccc3[nH]2)cc(OC)c1O	i	i	i	-7	-16	-16*	0	i
COc1ccc2[nH]c3c(N4CCC(O)(c5cccc(C(F)(F)F)c5)CC4)ncnc3c2c1	i	i	i	-0.18	-16	-12*	122*	0.15*
Nc1ncnc2c1c(-c1ccc(Oc3ccccc3)cc1)cn2C1CCCC1	/	/	/	/	/	-12*	115*	i
CCc1ccc(C(=O)NNC(=O)c2c(CC)noc2C)cc1	i	i	i	-0.41	-18	i	/	/
O=c1sc2ccccc2n1COc1ccc(Cl)cc1	i	i	i	2.1	-4	-9.1*	124*	0.15*
CC(=O)N1CCN(c2nc(-c3cccs3)nc3ccccc23)CC1	i	i	i	-1.6	-20	i	/	/
